Data from ChEMBL document CHEMBL4152223 (Eur J Med Chem, 2018).
pIC50: −log10 of the molar value. ≈ marks a conversion by molar mass, not a printed value.

Experiments:
[1] = test system: Mycobacterium tuberculosis; experiment: Antimycobacterial activity against Mycobacterium tuberculosis H37Rv after 21 days; format: functional; conditions: 504 h
Mycobacterium kansasii [2] = experiment: Antimycobacterial activity against Mycobacterium kansasii 235/80 after 21 days; format: functional; conditions: 235/80, 504 h
HepG2 = experiment: Cytotoxicity against human HepG2 cells assessed as reduction in cell viability by MTS assay; format: cell-based
Method in brief: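 HepG2 human hepatocellular carcinoma cells (passage 2-4) were cultured in Eagle's MEM with 10% FBS, 1% L-glutamine and non-essential amino acids. Compounds were dissolved in DMSO and tested in triplicate at eight concentrations. Viability was read by colorimetric MTS tetrazolium reduction. Controls were 100% viability and 0% viability (10% DMSO). IC50 is the concentration reducing viability to 50% of control.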

Mycobacterium kansasii [3] = experiment: Antimycobacterial activity against Mycobacterium kansasii 6509/96 after 21 days; format: functional; conditions: 6509/96, 504 h
Mycobacterium avium [4] = experiment: Antimycobacterial activity against INH/RIF/OFX resistant Mycobacterium avium 330/88 after 14 days; format: functional; conditions: 330/88, 336 h
Mycobacterium kansasii [5] = experiment: Antimycobacterial activity against Mycobacterium kansasii 235/80 after 14 days; format: functional; conditions: 235/80, 336 h
[6] = test system: Mycobacterium tuberculosis; experiment: Antimycobacterial activity against Mycobacterium tuberculosis H37Rv after 14 days; format: functional; conditions: 336 h
Mycobacterium kansasii [7] = experiment: Antimycobacterial activity against Mycobacterium kansasii 6509/96 after 7 days; format: functional; conditions: 6509/96, 168 h
Mycobacterium kansasii [8] = experiment: Antimycobacterial activity against Mycobacterium kansasii 6509/96 after 14 days; format: functional; conditions: 6509/96, 336 h
Mycobacterium avium [9] = experiment: Antimycobacterial activity against INH/RIF/OFX resistant Mycobacterium avium 330/88 after 21 days; format: functional; conditions: 330/88, 504 h
Mycobacterium kansasii [10] = experiment: Antimycobacterial activity against Mycobacterium kansasii 235/80 after 7 days; format: functional; conditions: 235/80, 168 h
[11] = Selectivity index, ratio of IC50 for human HepG2 cells to MIC for Mycobacterium tuberculosis H37Rv after 14 days; format: toxicity; conditions: read-out: Selectivity Index
Method in brief: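 SI is calculated as HepG2 IC50 divided by MIC. HepG2 cells (passage 2-4) were grown in EMEM with 10% FBS, L-glutamine and non-essential amino acids. Compounds in DMSO were tested in triplicate at eight concentrations, and viability was read by MTS tetrazolium reduction. IC50 is the concentration reducing viability to 50% of control. 10% DMSO served as the 0% viability control.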

Compound	MIC [1] [µM]	MIC (Mycobacterium kansasii [2]) [µM]	pIC50 (HepG2)	MIC (Mycobacterium kansasii [3]) [µM]	MIC (Mycobacterium avium [4]) [µM]	MIC (Mycobacterium kansasii [5]) [µM]	MIC [6] [µM]	MIC (Mycobacterium kansasii [7]) [µM]	MIC (Mycobacterium kansasii [8]) [µM]	MIC (Mycobacterium avium [9]) [µM]	MIC (Mycobacterium kansasii [10]) [µM]	selectivity ratio at 336 h [11]
CCCCCCCCCCCCCCCCCCNC(=O)NNC(=O)c1ccncc1	250 (≈ 108 µg/mL)	250 (≈ 108 µg/mL)	< 4.30	250 (≈ 108 µg/mL)	250 (≈ 108 µg/mL)	250 (≈ 108 µg/mL)	250 (≈ 108 µg/mL)	250 (≈ 108 µg/mL)	250 (≈ 108 µg/mL)	250 (≈ 108 µg/mL)	250 (≈ 108 µg/mL)	
CCCCCCNC(=O)NNC(=O)c1ccncc1	32 (≈ 8.46 µg/mL)	250 (≈ 66.1 µg/mL)	< 3.00	500 (≈ 132 µg/mL)	500 (≈ 132 µg/mL)	250 (≈ 66.1 µg/mL)	32 (≈ 8.46 µg/mL)	250 (≈ 66.1 µg/mL)	500 (≈ 132 µg/mL)	500 (≈ 132 µg/mL)	250 (≈ 66.1 µg/mL)	> 31.3
CCCCCCCCCCCCCCCNC(=O)NNC(=O)c1ccncc1	62.5 (≈ 24.4 µg/mL)	62.5 (≈ 24.4 µg/mL)	< 4.12	125 (≈ 48.8 µg/mL)	125 (≈ 48.8 µg/mL)	62.5 (≈ 24.4 µg/mL)	32 (≈ 12.5 µg/mL)	62.5 (≈ 24.4 µg/mL)	62.5 (≈ 24.4 µg/mL)	125 (≈ 48.8 µg/mL)	32 (≈ 12.5 µg/mL)	
CCCCCCCCCCCCCCCNc1nnc(-c2ccncc2)o1	125 (≈ 46.6 µg/mL)	250 (≈ 93.1 µg/mL)		250 (≈ 93.1 µg/mL)	250 (≈ 93.1 µg/mL)	125 (≈ 46.6 µg/mL)	125 (≈ 46.6 µg/mL)	125 (≈ 46.6 µg/mL)	250 (≈ 93.1 µg/mL)	500 (≈ 186 µg/mL)	62.5 (≈ 23.3 µg/mL)	
CNc1nnc(-c2ccncc2)o1	500 (≈ 88.1 µg/mL)	> 1000		1000 (≈ 176 µg/mL)	> 1000	1000 (≈ 176 µg/mL)	500 (≈ 88.1 µg/mL)	1000 (≈ 176 µg/mL)	1000 (≈ 176 µg/mL)	> 1000	500 (≈ 88.1 µg/mL)	
CCCCNc1nnc(-c2ccncc2)o1	500 (≈ 109 µg/mL)	1000 (≈ 218 µg/mL)		1000 (≈ 218 µg/mL)	> 1000	1000 (≈ 218 µg/mL)	250 (≈ 54.6 µg/mL)	1000 (≈ 218 µg/mL)	1000 (≈ 218 µg/mL)	> 1000	500 (≈ 109 µg/mL)	
CCCCNC(=O)NNC(=O)c1ccncc1	8 (≈ 1.89 µg/mL)	1000 (≈ 236 µg/mL)	< 2.52	500 (≈ 118 µg/mL)	> 1000	1000 (≈ 236 µg/mL)	8 (≈ 1.89 µg/mL)	250 (≈ 59.1 µg/mL)	250 (≈ 59.1 µg/mL)	> 1000	500 (≈ 118 µg/mL)	> 375
CCCCCCCCCCCCCCCCNc1nnc(-c2ccncc2)o1	250 (≈ 96.6 µg/mL)	500 (≈ 193 µg/mL)		500 (≈ 193 µg/mL)	250 (≈ 96.6 µg/mL)	500 (≈ 193 µg/mL)	250 (≈ 96.6 µg/mL)	250 (≈ 96.6 µg/mL)	500 (≈ 193 µg/mL)	250 (≈ 96.6 µg/mL)	250 (≈ 96.6 µg/mL)	
CCCCCCNc1nnc(-c2ccncc2)o1	250 (≈ 61.6 µg/mL)	500 (≈ 123 µg/mL)		500 (≈ 123 µg/mL)	500 (≈ 123 µg/mL)	500 (≈ 123 µg/mL)	250 (≈ 61.6 µg/mL)	125 (≈ 30.8 µg/mL)	250 (≈ 61.6 µg/mL)	500 (≈ 123 µg/mL)	250 (≈ 61.6 µg/mL)	
CCCCCCCCCCNC(=O)NNC(=O)c1ccncc1	32 (≈ 10.3 µg/mL)	125 (≈ 40.1 µg/mL)	< 3.60	250 (≈ 80.1 µg/mL)	500 (≈ 160 µg/mL)	62.5 (≈ 20 µg/mL)	16 (≈ 5.13 µg/mL)	125 (≈ 40.1 µg/mL)	250 (≈ 80.1 µg/mL)	500 (≈ 160 µg/mL)	32 (≈ 10.3 µg/mL)	
CCCCCNc1nnc(-c2ccncc2)o1	62.5 (≈ 14.5 µg/mL)	1000 (≈ 232 µg/mL)		1000 (≈ 232 µg/mL)	> 1000	1000 (≈ 232 µg/mL)	62.5 (≈ 14.5 µg/mL)	500 (≈ 116 µg/mL)	1000 (≈ 232 µg/mL)	> 1000	500 (≈ 116 µg/mL)	
CCCCCCCCCCCNC(=O)NNC(=O)c1ccncc1	62.5 (≈ 20.9 µg/mL)	62.5 (≈ 20.9 µg/mL)	< 4.30	125 (≈ 41.8 µg/mL)	125 (≈ 41.8 µg/mL)	32 (≈ 10.7 µg/mL)	32 (≈ 10.7 µg/mL)	62.5 (≈ 20.9 µg/mL)	125 (≈ 41.8 µg/mL)	125 (≈ 41.8 µg/mL)	16 (≈ 5.35 µg/mL)	
CCCCCCCNc1nnc(-c2ccncc2)o1	125 (≈ 32.5 µg/mL)	500 (≈ 130 µg/mL)		500 (≈ 130 µg/mL)	500 (≈ 130 µg/mL)	500 (≈ 130 µg/mL)	125 (≈ 32.5 µg/mL)	250 (≈ 65.1 µg/mL)	500 (≈ 130 µg/mL)	500 (≈ 130 µg/mL)	250 (≈ 65.1 µg/mL)	
CCCCCCCCCCCCCCNc1nnc(-c2ccncc2)o1	250 (≈ 89.6 µg/mL)	250 (≈ 89.6 µg/mL)		250 (≈ 89.6 µg/mL)	250 (≈ 89.6 µg/mL)	250 (≈ 89.6 µg/mL)	250 (≈ 89.6 µg/mL)	250 (≈ 89.6 µg/mL)	250 (≈ 89.6 µg/mL)	250 (≈ 89.6 µg/mL)	250 (≈ 89.6 µg/mL)	
CCCCCCCCCNc1nnc(-c2ccncc2)o1	62.5 (≈ 18 µg/mL)	250 (≈ 72.1 µg/mL)	< 4.30	250 (≈ 72.1 µg/mL)	125 (≈ 36 µg/mL)	250 (≈ 72.1 µg/mL)	62.5 (≈ 18 µg/mL)	125 (≈ 36 µg/mL)	250 (≈ 72.1 µg/mL)	125 (≈ 36 µg/mL)	125 (≈ 36 µg/mL)	
